Results from PMC9305987 (Nature cell biology, 2022).
Read-outs that look alike come from different tables or passages of the source.

Columns and labels:
Irg1-KO RAW264.7 cells = experiment: SDH inhibition, succinate and 5hmC in LPS-stimulated Irg1-KO macrophages; type: cell-based, mouse; settings: 3-NPA 1 mM, LPS-stimulated Irg1-KO RAW264.7
peritoneal leukocytes = experiment: Genomic 5hmC and 5mC in peritoneal leukocytes after i.p. ITA, LC-MS/MS; type: in vivo, mouse; settings: 50 mg/kg ITA i.p. prior to LPS 25 mg/kg
RAW264.7 cells [1] = experiment: qRT-PCR of LPS-induced genes; type: cell-based, mouse
Outline: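 Alternatively, cells got LPS for 2 h, then OI for 2 h, or LPS plus dimethyl-α-KG (0.5, 1, 2 mM). mRNA was measured by qRT-PCR with β-actin as housekeeping control. Nfkbiz data are means with S.D. of 3 independent experiments.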

[2] = tested on: TET2^CD mutant, i.e. R1896M or S1898F; experiment: STD NMR binding to TET2^CD mutants; design: species or system human
[3] = molecular target: recombinant human TET2^CD (Homo sapiens, UniProt Q6N021); experiment: Saturation transfer difference; type: binding
Outline: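 Spectra were run at 25°C, 700 MHz, cryoprobe, carrier on water. A 3-s saturation used a 50-ms EBurp2 pulse (0.75 ppm bandwidth) centred at 0.8 ppm for difference or −40 ppm for reference spectra.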

[4] = tested on: HEK293T cells overexpressing TET3; experiment: Global 5hmC by dot-blot and LC-MS/MS in TET3-overexpressing cells; type: cell-based
Outline: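 For dot-blot, genomic DNA was spotted on nitrocellulose, UV-crosslinked for 20 min, blocked in 5% milk, probed with anti-5hmC overnight at 4°C and HRP secondary, then scanned. Global 5hmC was also measured by LC-MS/MS, mean with S.D. of 3 independent experiments.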

mTET2^CD = molecular target: T1, mTET2^CD (Mus musculus, UniProt Q4JK59); type: biochemical; settings: for Inhibition of mTET2^CD activity in presence of excess α-KG: fixed concentration of inhibitor, variable α-KG
T1 sequence (Q4JK59 1042-1912 limits assumed): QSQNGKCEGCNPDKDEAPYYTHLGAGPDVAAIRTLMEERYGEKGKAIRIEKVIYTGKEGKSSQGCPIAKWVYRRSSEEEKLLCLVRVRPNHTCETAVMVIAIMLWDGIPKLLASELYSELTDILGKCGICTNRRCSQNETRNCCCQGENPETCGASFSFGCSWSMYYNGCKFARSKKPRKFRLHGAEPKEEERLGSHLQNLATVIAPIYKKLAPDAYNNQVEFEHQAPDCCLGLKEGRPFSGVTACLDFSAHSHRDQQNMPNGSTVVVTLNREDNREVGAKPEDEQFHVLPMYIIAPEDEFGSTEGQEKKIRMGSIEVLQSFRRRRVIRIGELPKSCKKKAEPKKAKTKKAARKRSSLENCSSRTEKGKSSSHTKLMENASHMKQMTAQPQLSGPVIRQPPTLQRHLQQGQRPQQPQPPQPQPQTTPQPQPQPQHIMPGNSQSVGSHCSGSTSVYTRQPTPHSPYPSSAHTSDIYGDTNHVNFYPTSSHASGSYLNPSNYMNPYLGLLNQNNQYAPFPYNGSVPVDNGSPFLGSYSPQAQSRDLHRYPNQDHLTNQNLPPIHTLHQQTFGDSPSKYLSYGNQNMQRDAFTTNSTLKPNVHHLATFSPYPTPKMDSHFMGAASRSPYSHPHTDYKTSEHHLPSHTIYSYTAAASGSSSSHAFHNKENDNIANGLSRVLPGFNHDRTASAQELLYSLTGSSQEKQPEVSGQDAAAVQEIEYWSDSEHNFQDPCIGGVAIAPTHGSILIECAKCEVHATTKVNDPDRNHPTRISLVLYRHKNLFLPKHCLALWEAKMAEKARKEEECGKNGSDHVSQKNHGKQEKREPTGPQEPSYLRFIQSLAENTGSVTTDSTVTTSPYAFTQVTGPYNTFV

[5] = tested on: bone marrow-derived macrophages (BMDMs); experiment: Global 5hmC quantification by LC-MS/MS in BMDMs; type: cell-based, mouse; settings: 0.5 mM OI or increased concentrations of ITA, 8 hours; for Reduction of global 5hmC: Tet2^+/+ BMDMs; for Effect on global 5hmC: Tet2^−/− BMDMs
[6] = tested on: RAW264.7 mouse macrophages; experiment: Intracellular ITA accumulation by LC-MS/MS; type: cell-based; settings: RAW264.7, dose-dependent
LPS-induced sepsis = experiment: Mouse model of LPS-induced sepsis; type: in vivo; settings: Tet2^−/− mice
[7] = tested on: TET2-overexpressing HEK293T cells; experiment: Global histone methylation markers by western blot; type: cell-based
Tet2^+/+ BMDMs = experiment: 5hmC mapping by hMeDIP-seq in BMDMs; type: cell-based, mouse; settings: 0.5 mM OI, 8 hours
[8] = tested on: HEK293T cells overexpressing mTET2^CD; experiment: Global 5hmC by immunofluorescence in TET2-overexpressing cells; type: cell-based; settings: for Effect on 5hmC: HEK293T overexpressing mTET2^CD
Outline: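 TET2-overexpressing HEK293T cells were treated with OI alone or with rising amounts of dimethyl-α-KG. 5hmC immunofluorescence: Triton X-100 permeabilization, 2 N HCl denaturation for 30 min, Tris pH 8.5 neutralization, BSA block, anti-5hmC overnight at 4°C, fluorescent secondary, DAPI counterstain. Two independent experiments.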

RAW264.7 cells [9] = experiment: Genomic 5hmC by IF staining in LPS-treated macrophages; type: cell-based, mouse; settings: LPS 12 hours then 1 mM for 12 hours
Outline: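 RAW264.7 cells (DMEM, 10% FBS) were challenged with LPS for 12 h, then given dimethyl-α-KG (1 mM) for 12 h. Cells were permeabilized with 0.3% Triton X-100 for 15 min, DNA denatured with 2 N HCl for 30 min, and neutralized with 100 mM Tris-HCl pH 8.5. Staining used 3% BSA block, anti-5hmC at 4°C overnight, Alexa Fluor 594 secondary for 1 h, and DAPI, then fluorescence microscopy.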

O=C(O)CC[N+](=O)[O-] [3-NPA, 3-nitropropionic acid]
Effect on global 5hmC (Irg1-KO RAW264.7 cells): little effect | Intracellular accumulation of succinate (Irg1-KO RAW264.7 cells): ≤ 1.5 mM

C=C(CC(=O)O)C(=O)O [ITA, itaconic acid]
5mC in peritoneal leukocytes (peritoneal leukocytes): unaffected | Reduction of 5hmC in peritoneal leukocytes (peritoneal leukocytes; 2 hours post LPS): ≤ 36% | Suppression of LPS-induced chemokine and cytokine genes upon Tet2 deletion (RAW264.7 cells [1]; unmodified ITA 3 mM, Tet2-WT vs Tet2-KO): completely abolished by Tet2 deletion | Binding to TET2^CD mutants R1896M or S1898F (STD NMR) [2]: abolish the binding | Binding to recombinant human TET2^CD (STD NMR) [3]: bound directly | ITA-TET2^CD binding in presence of α-KG (STD NMR) ([3]; competition with α-KG): blocked by α-KG | Effect on global 5hmC [4]: decreased global 5hmC | IC50 (mTET2^CD): 171 µM | Inhibition of mTET2^CD activity in presence of excess α-KG (mTET2^CD): overcome dose-dependently by excess α-KG | Reduction of global 5hmC [5]: ≤ 95% | Effect on global 5hmC [5]: little effect | Time to intracellular accumulation of ITA [6]: < 30 s | Anti-inflammatory and protective effects (LPS-induced sepsis): not observed

O=C(O)CC[C@H](O)C(=O)O [L-2-HG]
Inhibition of mTET2^CD activity in presence of excess α-KG (mTET2^CD): overcome dose-dependently by excess α-KG

C=C(CC(=O)OCCCCCCCC)C(=O)O [OI, octyl-ITA]
Nfkbiz mRNA expression (RAW264.7 cells [1]; LPS-stimulated Tet2-KO cells): failed to affect | LPS-induced mRNA expression of Nfkbiz, Il-6, Cxcl9/10/11 (RAW264.7 cells [1]; Tet2-WT, LPS 2 hours then OI 2 hours): hindered | Effect on global histone methylation [7]: no detectable effect | 5hmC by hMeDIP-seq (Tet2^+/+ BMDMs): decreased 5hmC at both promoters and intragenic regions | Effect on global 5hmC [4]: decreased global 5hmC | Effect on 5hmC [8]: dose-dependently reduced 5hmC | Reduction of global 5hmC [5]: ≤ 95% | Effect on global 5hmC [5]: little effect | Time to intracellular accumulation of ITA [6]: < 30 s

CCCCCCCCOC(=O)[C@@H](O)CCC(=O)O [Octyl-L-2HG]
Effect on 5hmC [8]: dose-dependently reduced 5hmC

COC(=O)CCC(=O)C(=O)OC [dimethyl-α-KG]
Nfkbiz mRNA (RAW264.7 cells [1]; LPS-stimulated Tet2-WT but not Tet2-KO cells): further increase | Effect on 5hmC in LPS-treated cells (RAW264.7 cells [9]): restored 5hmC | Effect on OI-induced 5hmC reduction ([8]; increasing amount, together with OI): reversed

O=C(O)/C=C/C(=O)O [fumarate]
IC50 (mTET2^CD; read-out: IC50 toward mTET2^CD catalytic activity, 0.1 mM α-KG, 37°C 30 min): > 5000 µM

NC(=O)CC[C@H](N)C(=O)O [glutamine]
Binding to recombinant human TET2^CD (STD NMR) [3]: not

α-ketoglutarate [α-KG]
Binding to TET2^CD R1896M mutant (STD NMR) ([2]; R1896M mutation, not S1898F): weakens the binding
